Assay results taken from ChEMBL document CHEMBL4308872, “Dose dependent actions of LCL521 on acid ceramidase and key sphingolipid metabolites” (2018).
Calls of active or inactive are those of the source. No cut-off for these calls is given here.

Tests used:
[1] = target: T1, Acid ceramidase (Homo sapiens) (UniProt Q13510); assay: Inhibition of ACDase in human MCF7 cells assessed as down regulation of dihydrosphingosine at 10 uM after 1 hr by LC-MS/MS analysis; type: cell-based
T1 sequence (whole entry): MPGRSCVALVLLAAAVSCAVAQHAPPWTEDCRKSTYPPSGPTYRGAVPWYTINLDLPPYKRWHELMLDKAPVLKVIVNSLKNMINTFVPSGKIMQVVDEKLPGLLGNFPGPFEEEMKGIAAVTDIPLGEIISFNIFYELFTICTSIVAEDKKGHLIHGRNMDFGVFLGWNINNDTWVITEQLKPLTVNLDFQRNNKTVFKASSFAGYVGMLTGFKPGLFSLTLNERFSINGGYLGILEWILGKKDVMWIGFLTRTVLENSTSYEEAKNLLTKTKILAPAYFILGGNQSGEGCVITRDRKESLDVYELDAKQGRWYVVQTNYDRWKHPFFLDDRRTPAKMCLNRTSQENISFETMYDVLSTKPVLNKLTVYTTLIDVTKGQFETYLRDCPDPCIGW

[2] = target: T1, Acid ceramidase (Homo sapiens); assay: Inhibition of ACDase in human MCF7 cells assessed as upregulation of dihydroceramide at 10 uM after 1 hr by LC-MS/MS analysis; type: cell-based
[3] = tested on: MCF7; assay: Down regulation of alpha-ACDase protein expression in human MCF7 cells at >2.5 uM after 1 hr by Western blot analysis; type: functional, cell-based
Method in brief: (§1)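 MCF7 cells seeded overnight (1×10^6 per 100 mm dish) were exposed to vehicle or 10 μM LCL521 for 1, 2, 5, 8, 15 and 24h, or to 0.1–10 μM for 1h. α- and precursor (P-)ACDase detected by western blot; actin monitored loading and transfer.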

[4] = tested on: MCF7; assay: Down regulation of alpha-ACDase protein expression in human MCF7 cells up to 1 uM after 1 hr by Western blot analysis; type: functional, cell-based
Method in brief: (§2)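 MCF7 cells (RPMI 1640, 10% FBS, 37°C, 5% CO2; 1×10^6 seeded in 100 mm dishes overnight) exposed to vehicle or LCL521, 0.1–10 μM for 1h, or 1 μM for 0.25–10h. α-ACDase detected by western blot, with actin as the loading/transfer control.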

[5] = tested on: MCF7; assay: Down regulation of alpha-ACDase protein expression in human MCF7 cells at 1 uM after 1 hr by Western blot analysis; type: functional, cell-based; method in brief: as §2
[6] = tested on: MCF7; assay: Down regulation of alpha-ACDase protein expression in human MCF7 cells at 10 uM after 1 hr by Western blot analysis; type: functional, cell-based; method in brief: as §1
[7] = target: T1, Acid ceramidase (Homo sapiens); assay: Inhibition of ACDase in human MCF7 cells assessed as down regulation of sphingosine at 1 uM after 10 hrs by LC-MS/MS analysis; type: cell-based
Method in brief: (§3)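 MCF7 cells received vehicle or 1 μM LCL521 for 10h. Lipids were extracted from cell pellets, and Cer, Sph and S1P were quantified by LC-MS/MS as pmol/nmol lipid phosphate, expressed as % control; means ± st dev of 5 replicates.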

[8] = target: T1, Acid ceramidase (Homo sapiens); assay: Inhibition of ACDase in human MCF7 cells assessed as down regulation of sphingosine 1-phosphate at 1 uM after 10 hrs by LC-MS/MS analysis; type: cell-based; method in brief: as §3
[9] = tested on: MCF7; assay: Down regulation of alpha-ACDase expression in human MCF7 cells at 1 uM after 10 hrs by Western blot analysis; type: functional, cell-based
[10] = tested on: MCF7; assay: Down regulation of alpha-ACDase expression in human MCF7 cells at 10 uM after 2 to 24 hrs by Western blot analysis; type: functional, cell-based; method in brief: as §1
[11] = tested on: MCF7; assay: Down regulation of alpha-ACDase expression in human MCF7 cells at 10 uM after 8 hrs by Western blot analysis; type: functional, cell-based; method in brief: as §1
[12] = tested on: MCF7; assay: Down regulation of p-ACDase expression in human MCF7 cells at 10 uM after 8 hrs by Western blot analysis; type: functional, cell-based; method in brief: as §1
[13] = target: T1, Acid ceramidase (Homo sapiens); assay: Inhibition of ACDase in human MCF7 cells assessed as down regulation of sphingosine at 10 uM after 2 hrs by LC-MS/MS analysis; type: cell-based
Method in brief: (§4)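 Exposure of MCF7 cells to vehicle or 10 μM LCL521 for 0.25–24h. Cer, Sph and S1P measured by LC-MS/MS in pellet lipid extracts, normalized to lipid phosphate, given as % control; means ± st dev of 4 replicates.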

[14] = target: T1, Acid ceramidase (Homo sapiens); assay: Inhibition of ACDase in human MCF7 cells assessed as upregulation of ceramide at 10 uM after 2 hrs by LC-MS/MS analysis; type: cell-based; method in brief: as §4
[15] = target: T1, Acid ceramidase (Homo sapiens); assay: Inhibition of ACDase in human MCF7 cells assessed as down regulation of sphingosine at 10 uM after 24 hrs by LC-MS/MS analysis; type: cell-based; method in brief: as §4
[16] = target: T1, Acid ceramidase (Homo sapiens); assay: Inhibition of ACDase in human MCF7 cells assessed as down regulation of sphingosine 1-phosphate at 10 uM after 24 hrs by LC-MS/MS analysis; type: cell-based; method in brief: as §4
[17] = target: T1, Acid ceramidase (Homo sapiens); assay: Inhibition of ACDase in human MCF7 cells assessed as upregulation of C14-ceramide species at 10 uM after 1 hr by LC-MS/MS analysis; type: cell-based
Method in brief: (§5)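 MCF7 cells treated 1h with vehicle or 10 μM LCL521. Chain-length ceramide species and Sph in pellet lipid extracts quantified by LC-MS/MS per nmol lipid phosphate; means ± st dev of 6 replicates, t-test against control.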

[18] = target: T1, Acid ceramidase (Homo sapiens); assay: Inhibition of ACDase in human MCF7 cells assessed as upregulation of C16-ceramide species at 10 uM after 1 hr by LC-MS/MS analysis; type: cell-based; method in brief: as §5
[19] = target: T1, Acid ceramidase (Homo sapiens); assay: Inhibition of ACDase in human MCF7 cells assessed as upregulation of ceramide at 10 uM after 8 to 24 hrs by LC-MS/MS analysis; type: cell-based; method in brief: as §4
[20] = target: T1, Acid ceramidase (Homo sapiens); assay: Inhibition of ACDase in human MCF7 cells assessed as upregulation of dihydroceramide species at 10 uM after 8 to 24 hrs by LC-MS/MS analysis; type: cell-based
Method in brief: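 Over 8 and 24h, MCF7 cells received vehicle or 10 μM LCL521. Cn-dhCer species and dhSph quantified by LC-MS/MS in extracted lipids, normalized to lipid phosphate; means ± st dev of 4 replicates.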

[21] = target: T1, Acid ceramidase (Homo sapiens); assay: Inhibition of ACDase in human MCF7 cells assessed as upregulation of dihydroceramide species at 10 uM treated for 24 hrs after 1 hr treatment with myriocin by LC-MS/MS analysis; type: cell-based
Method in brief: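 MCF7 cells pretreated 1h with 100nM myriocin, then combined with vehicle or 10 μM LCL521 for 24h. Cn-dhCer quantified by LC-MS/MS per nmol lipid phosphate; triplicates.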

[22] = target: T2, Sphingolipid delta(4)-desaturase DES1 (Homo sapiens) (UniProt O15121); assay: Inhibition of dihydroceramide desaturase in human MCF7 cells assessed as decrease in remaining activity at 5 to 10 uM after 24 hrs; type: cell-based
T2 sequence (whole entry): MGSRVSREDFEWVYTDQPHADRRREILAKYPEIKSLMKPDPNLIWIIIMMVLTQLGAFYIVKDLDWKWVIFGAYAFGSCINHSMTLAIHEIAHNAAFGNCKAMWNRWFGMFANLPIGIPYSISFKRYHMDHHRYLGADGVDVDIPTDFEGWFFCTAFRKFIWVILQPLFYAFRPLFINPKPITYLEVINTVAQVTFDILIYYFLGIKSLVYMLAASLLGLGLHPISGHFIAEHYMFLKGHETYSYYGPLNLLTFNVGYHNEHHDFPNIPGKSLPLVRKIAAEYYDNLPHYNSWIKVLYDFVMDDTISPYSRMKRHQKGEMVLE
Method in brief: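 Intact MCF7 cells (3×10^6 seeded in 150 mm dishes overnight) treated with vehicle or LCL521 for 24h. Cells were then pelleted and dihydroceramide desaturase activity assayed by a prior method. Means ± st dev of triplicates versus 0 μM.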

[23] = tested on: MCF7; assay: Down regulation of alpha-ACDase expression in human MCF7 cells at 10 uM after 24 hrs in presence of cyclohexamide by Western blot analysis; type: functional, cell-based
Method in brief: (§6)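 MCF7 cells pretreated 1h with vehicle or 40 μM cycloheximide, then given vehicle or 10 μM LCL521 alone or combined for 1, 8 and 24h. P- and α-ACDase detected by western blot against actin.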

[24] = tested on: MCF7; assay: Down regulation of p-ACDase expression in human MCF7 cells at 10 uM after 24 hrs in presence of cyclohexamide by Western blot analysis; type: functional, cell-based; method in brief: as §6
[25] = target: T1, Acid ceramidase (Homo sapiens); assay: Inhibition of ACDase in human MCF7 cells assessed as down regulation of sphingosine at 10 uM after 1 to 24 hrs by LC-MS/MS analysis; type: cell-based; method in brief: as §4
[26] = tested on: MCF7; assay: Down regulation of p-ACDase expression in human MCF7 cells assessed as p-ACDase expression at 10 uM measured at 24 hrs by Western blot analysis; type: functional; method in brief: as §1
[27] = target: T1, Acid ceramidase (Homo sapiens); assay: Inhibition of ACDase in human MCF7 cells assessed as upregulation of dhC16-Cer species at 10 uM after 1 hr by LC-MS/MS analysis; type: cell-based
[28] = tested on: UMSCC14A; assay: Down regulation of ACDase protein expression in human UMSCC14A cells at 5 to 10 uM after 5 hrs by Western blot analysis; type: functional, cell-based
Method in brief: (§7)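 Cell lines SCC14A (mouth squamous carcinoma) and PPC-1 (prostate cancer) given a single treatment of LCL521; ACDase protein detected by western blot.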

[29] = tested on: PPC-1; assay: Down regulation of ACDase protein expression in human PPC1 cells at 5 to 10 uM after 5 hrs by Western blot analysis; type: functional, cell-based; method in brief: as §7
[30] = tested on: MCF7; assay: Down regulation of alpha-ACDase protein expression in human MCF7 cells at 10 uM treated for 5 hrs after pretreatment with 4 uM CA-074me for 30 mins by Western blot analysis; type: functional, cell-based
Method in brief: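 MCF7 cells pretreated with a cathepsin B inhibitor, then exposed to 10 μM LCL521. α-ACDase protein assessed by western blot.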

For `CCCCCCCCCCCCCC(=O)N[C@H](COC(=O)CN(C)C)[C@H](OC(=O)CN(C)C)c1ccc([N+](=O)[O-])cc1.Cl.Cl`, the inhibition [1] was “Active”, the inhibition [2] was “Active” and the Activity [3] was “Dose-dependent effect”. For the same compound, the Activity [4] was “inactive”, the Activity [5] was “inactive” and the Activity [6] was “Active”. The inhibition [7] was “inactive”, the inhibition [8] was “inactive” and the inhibition [9] was “inactive”. For the same compound, the Activity [10] was “Active”, the Activity [11] was “Active” and the Activity [12] was “Active”. The inhibition [13] was “Active”, the inhibition [14] was “Active” and the inhibition [15] was “inactive”. The inhibition [16] was “Active”, the inhibition [17] was “Active” and the inhibition [18] was “Active”. For the same compound, the inhibition [19] was “Active”, the inhibition [20] was “Active” and the inhibition [21] was “inactive”. The inhibition [22] was “Active”, the Activity [23] was “Active” and the Activity [24] was “Active”. The inhibition [25] was “Active”, the Activity [26] was >70% and the inhibition [27] was “Active”. The Activity [28] was “Active”, the Activity [29] was “Active” and the Activity [30] was “inactive”.
